Holding throughout (type): functional
The test system of one assay is SW1573. In words: Growth inhibition of human SW1573 cells after 48 hrs by SRB assay. The note with it: SW1573, 48 h. In outline:
(§1)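 Cells maintained in RPMI 1640 with 5% heat-inactivated fetal calf serum and 2 mM L-glutamine at 37 °C, 5% CO₂, humidified air. Exponentially growing cells trypsinized and resuspended in medium containing penicillin G (100 units/mL) and streptomycin (0.1 mg/mL). Single-cell suspensions with >97% viability by trypan blue exclusion counted, diluted and seeded into 96-well plates.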

The test system of another assay is WiDr. The assay can be described thus: Growth inhibition of human WiDr cells after 48 hrs by SRB assay. An outline of the steps: as §1
A short description of assay [1]: Growth inhibition of human HBL100 cells after 48 hrs by SRB assay. To be noted: HBL-100, 48 h. In outline:
as §1

Another assay concerns HeLa. The assay can be described thus: Growth inhibition of human HeLa cells after 48 hrs by SRB assay. In outline:
as §1

For `CC1OC2=C(C(=O)C(=O)c3cccc(O)c32)C1(C)C` (configuration not stated), the GI50 with SW1573 stood at 2400 nM; in the assay with WiDr, 19000 nM; in assay [1], 2200 nM; in the assay on HeLa, 1900 nM.
`CC1OC2=C(C(=O)C(=O)c3c(O)cccc32)C1(C)C` (configuration not stated): the GI50 came out at 990 nM with SW1573, 5200 nM with WiDr, 540 nM in assay [1] and 1900 nM in the assay with HeLa.
Taken in the same sequence, the figures for `CC1C2=C(OC1(C)C)c1c(O)cccc1C(=O)C2=O` (configuration not stated) were 1300 nM, 2100 nM, 2000 nM and 900 nM.
For `CC1C2=C(OC1(C)C)c1cccc(O)c1C(=O)C2=O` (configuration not stated), the GI50 was 480 nM in the assay with SW1573, 16000 nM in the assay with WiDr, 340 nM in assay [1] and 1800 nM in the assay on HeLa.
Taken in the same sequence, the figures for `C=C(C)C1CC2=C(O1)c1c(O)cccc1C(=O)C2=O` (configuration not stated) were 2700 nM, 26000 nM, 3000 nM and 3000 nM.
Regarding `CC1(C)C2=C(OC1CI)c1c(O)cccc1C(=O)C2=O` (configuration not stated), the 50% growth inhibitory concentration (GI50) with SW1573 turned out to be 1600 nM; in the assay on WiDr, 1800 nM; in assay [1] it was 1800 nM; with HeLa, 1600 nM.
With `CC1(C)C2=C(OC1CI)c1cccc(O)c1C(=O)C2=O` (configuration not stated), the GI50 in the assay with SW1573 was determined as 800 nM; in the assay on WiDr, 1900 nM; in assay [1], 460 nM; in the assay with HeLa, 1500 nM.
With `C=C(C)C1CC2=C(O1)c1cccc(O)c1C(=O)C2=O` (configuration not stated) [LANTALUCRATIN B], the GI50 turned out to be 1000 nM with SW1573, 2200 nM in the assay with WiDr, 460 nM in assay [1] and 210 nM in the assay with HeLa.
